Laboratory results as given in PubChem BioAssay.
Inconclusive results are not listed.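 How the source made its calls, unless noted: active means viability at or below 27.92% in each of two runs, the all-compound median minus 4 SD; inconclusive means no clear call, values can overlap the other calls; inactive means the rest.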

How the values were obtained:
[1] = S. cerevisiae growth inhibition in permissive medium (OD615), pilot counter-assay for S. cerevisiae lifespan shortening project, permissive growth control (AID 705;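 active means growth inhibition above 25% in both replicates, a cutoff set 3 SD above the mean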); settings: OD615, 24 h, at 10 µM, active compounds read high
How it was run: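 Timing: 24 h exposure, 30 °C / Material: Saccharomyces cerevisiae strain carrying genetically modified DeaD replicative-lifespan system / Signal: OD at 615 nm / Compound: 10 µM single dose, 0.25% DMSO / Medium: SC raffinose/galactose permissive medium / Evaluation: reduction in yeast growth (OD615)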

[2] = S. cerevisiae growth inhibition in restrictive medium, OD615, pilot screen, restrictive growth control, yeast lifespan reduction project (AID 706;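 active means growth inhibition above a set limit, 3 SD over mean compound inhibition, in both replicates, cut at about 43% in these data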;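 further: modified DeaD lifespan yeast strain shifted to restrictive glucose medium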); settings: OD615, 48 h, at 10 µM, active compounds read high
How it was run: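 System: Engineered S. cerevisiae DeaD strain | Detection: OD615 | Buffer or medium: CSMM-D glucose medium | Doses: 10 µM compound, 0.25% DMSO | Timing: 4 h pre-growth plus 48 h compound exposure, 30 °C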

[3] = doxorubicin toxicity protection in MRP-1 cells – H69AR cells, CellTiter-Glo, duplicate, MRP-1 activator project, pilot screen (AID 807;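 active means viability increase at or above a cutoff of the median across tested compounds plus 3 SD, cut at about 8.5% in these data, passing the limit was not always enough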;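 further: compound pretreatment 18-22 h then 72 h combined with doxorubicin; 0% = doxorubicin alone and 100% = vehicle without doxorubicin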); settings: H69AR viability with doxorubicin, CellTiter-Glo luminescence; at 10 µM; active compounds read high
[4] = viability of HCT116 without oncogenic beta-catenin – human colon tumor cells, pilot screen (AID 823;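 active means cell viability at or below a set limit in both duplicate runs, the limit being the all-compound median minus 4 SD, cut at about 23% in these data, passing the limit was not always enough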;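 further: 0% = wells killed by 20 µM Hyamine and 100% = untreated DMSO cell wells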); settings: HCT116 beta-catenin knockout viability, CellTiter-Glo, 60 h; at 10 µM; active compounds read low
[5] = viability of PTEN-null HCT116 cells – cell-based, HCT116 clonal line, CellTiter-Glo, pilot screen (AID 824); settings: HCT116 PTEN-deleted viability, 60 h, at 10 µM, active compounds read low;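 further: 0% = 20 µM Hyamine control and 100% = vehicle cell control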
[6] = RAM pathway blockade in budding yeast – dse1pr::URA3 reporter, 5-FOA selection, pilot screen (AID 869;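 active means inhibition over a set limit, the all-compound mean plus 3 SD, in both replicate runs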;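 further: 0% = DMSO wells with no growth and 100% = 10 µM 1-NA-PP1 with full growth; RAM network block rescues cells from 5-FOA so hits raise OD615 growth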); settings: S. cerevisiae dse1pr::URA3 5-FOA growth, OD615, 2 d; at 10 µM; active compounds read high; strain carries analog-sensitive mutant Cbk1 kinase
[7] = RAM signaling pathway blockade in yeast – S. cerevisiae, Pdr1DBD-CYC8 efflux-inhibited sensitized strain, primary screen (AID 1298;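 active means RAM network inhibition above 8.4% in each of two replicates, 3 SD over the compound average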;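 further: 0% = DMSO untreated cells without growth and 100% = 10 µM 1-NA-PP1 full growth; higher means more yeast growth rescued from 5-FOA killing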); settings: S. cerevisiae cbk1-as DSE1-URA3 strain, 5-FOA growth OD615, 2 d; at 50 µM; active compounds read high

NC(=O)CSc1nc2ccccc2n1-c1ccccc1
inactive: growth inhibition [1] -9.13% | growth inhibition [2] 1.74% | viability increase [3] -0.83% | viability [4] 99% | viability [5] 97.5% | inhibition [6] 0.02% | RAM network inhibition [7] 0.62%

CC1Cc2ccccc2N1C1=NS(=O)(=O)c2ccccc21 (stereo unspecified)
inactive: growth inhibition [1] -3.44% | growth inhibition [2] -25.5% | viability increase [3] -1.97% | viability [4] 91.7% | viability [5] 96.5% | inhibition [6] 2.68% | RAM network inhibition [7] 7%

Fc1cccc(Cl)c1CSc1nnnn1-c1ccc2c(c1)OCO2
inactive: growth inhibition [1] 3.1% | growth inhibition [2] 17.6% | viability increase [3] -5.87% | viability [4] 55.7% | viability [5] 46.4% | inhibition [6] 1.1% | RAM network inhibition [7] 10.2%

FC(F)C(F)(F)C1=CC(c2ccccc2)=NCCN1
inactive: growth inhibition [1] -9.88% | growth inhibition [2] -17.6% | viability increase [3] -1.16% | viability [4] 96.7% | viability [5] 85.5% | inhibition [6] 1.59% | RAM network inhibition [7] 2.09%

CCCCOc1ccccc1C1C(C(=O)OC)=CN(CC)C=C1C(=O)OC
inactive: growth inhibition [1] -6.49% | growth inhibition [2] 0.595% | viability increase [3] -5.35% | viability [4] 73.8% | viability [5] 70.9% | inhibition [6] 3.23% | RAM network inhibition [7] 6.73%

COc1cc2c(cc1OC)CN(C(=O)C(C)(C)C)CC2
inactive: growth inhibition [1] -8.97% | growth inhibition [2] -7.4% | viability increase [3] 0.45% | viability [4] 105% | viability [5] 96.7% | inhibition [6] -0.13% | RAM network inhibition [7] -0.98%

Cc1c(C(=O)NCc2ccccc2)oc2ccc(S(=O)(=O)N3CCCC3)cc12
inactive: growth inhibition [1] -11.4% | growth inhibition [2] 3.53% | viability increase [3] -2.64% | viability [4] 97% | viability [5] 93.1% | inhibition [6] 1.49% | RAM network inhibition [7] 2.93%

CCOc1ccccc1N1CCN(S(=O)(=O)CC)CC1
inactive: growth inhibition [1] -0.885% | growth inhibition [2] 4.05% | viability increase [3] -1.83% | viability [4] 94.9% | viability [5] 97.6% | inhibition [6] 0.455% | RAM network inhibition [7] 6.05%

CC(=NCc1ccccc1)C1=C(O)COC1=O
inactive: growth inhibition [1] 5.52% | growth inhibition [2] 8.4% | viability increase [3] -1.47% | viability [4] 100% | viability [5] 92.7% | inhibition [6] 1.06% | RAM network inhibition [7] 4.28%

CCCCCn1c(CCCNC(=O)CC)nc2ccccc21
inactive: growth inhibition [1] -8.6% | growth inhibition [2] -0.63% | viability increase [3] -2.94% | viability [4] 89% | viability [5] 97.6% | inhibition [6] 0.405% | RAM network inhibition [7] 2.13%

Cc1ccc(N(C(C)C(=O)O)S(=O)(=O)c2cccnc2)cc1 (stereo unspecified)
inactive: growth inhibition [1] 2.72% | growth inhibition [2] 0.165% | viability increase [3] -1.52% | viability [4] 95.1% | viability [5] 101% | inhibition [6] -0.19% | RAM network inhibition [7] 1.61%

COc1cccc(NC(=O)c2cccnc2)c1
inactive: growth inhibition [1] -5.19% | growth inhibition [2] 7.85% | viability increase [3] 1.59% | viability [4] 100% | viability [5] 87.2% | inhibition [6] 0.55% | RAM network inhibition [7] 3.7%

COc1ccc(N(CC(=O)NCc2cccs2)S(=O)(=O)c2cccnc2)cc1
inactive: growth inhibition [1] 5.41% | growth inhibition [2] 4.48% | viability increase [3] -0.05% | viability [4] 107% | viability [5] 106% | inhibition [6] 0.045% | RAM network inhibition [7] 7.1%

C=CCNc1nc2c(c(=O)n(C)c(=O)n2C)n1CC(=C)C
inactive: growth inhibition [1] -1.17% | growth inhibition [2] 2.97% | viability increase [3] -0.38% | viability [4] 91.2% | viability [5] 91.8% | inhibition [6] -0.15% | RAM network inhibition [7] 1.58%

Cc1c(C(=O)N2CCN(C(=O)c3ccco3)CC2)sc2nc(-c3ccc(F)cc3)cn12
inactive: growth inhibition [1] -0.195% | growth inhibition [2] 3.62% | viability increase [3] -2.53% | viability [4] 91.8% | viability [5] 89.3% | inhibition [6] 0.195% | RAM network inhibition [7] 3.7%

COc1ccc(NC2c3ccccc3C(=O)N2Cc2ccco2)cc1OC (stereo unspecified)
inactive: growth inhibition [1] 6.53% | growth inhibition [2] 6.86% | viability increase [3] -3.63% | viability [4] 97.5% | viability [5] 89.7% | inhibition [6] 0.985% | RAM network inhibition [7] 3.72%

COc1ccc(NC(=O)Nc2c(C)n(C)n(-c3ccccc3)c2=O)cc1
inactive: growth inhibition [1] 1.73% | growth inhibition [2] 2.85% | viability increase [3] -2.06% | viability [4] 103% | viability [5] 97.9% | inhibition [6] 0.655% | RAM network inhibition [7] 1.34%

CCOc1cccc(C2c3c(oc4ccccc4c3=O)C(=O)N2c2ccccn2)c1 (stereo unspecified)
inactive: growth inhibition [1] -1.86% | growth inhibition [2] -9.72% | viability increase [3] -2.2% | viability [4] 95.6% | viability [5] 93.9% | inhibition [6] 0% | RAM network inhibition [7] 2.56%
